In ChEMBL document CHEMBL4665824, “Characterization and Discovery of a Selective Small-Molecule Modulator of Mitochondrial Complex I Targeting a Unique Binding Site” (J Med Chem, 2020):
Activity calls are given as the source filed them. No cut-off for these calls is given here.

Assays:
[1] = Inhibition of mitochondrial complex 1 in 10 months old transgenic AD mouse model assessed as suppression of maximal rate of ADP-stimulated respiration of pyruvate at 50 mg/kg, po QD for 8 weeks; assay type: functional; conditions: 1344 h
[2] = Effect on ADP/O ratio in 5 months old transgenic AD mouse model in presence of pyruvate and malate at 50 mg/kg, po dosed 5 times/week for 2 weeks (2.6 +/- 0.2); assay type: functional
Cortical neuron [3] = assay: Inhibition of mitochondrial complex 1 in mouse cortical neurons assessed as inhibition of rotenone-induced ROS production by measuring ROS production rate at 1 uM incubated for 12 hrs by mitoSOX fluorescence based flow cytometry (Rvb =3.3 RFU/min)
MC65 [4] = assay: Inhibition of mitochondrial complex 1 in human MC65 cells assessed as inhibition of antimycin A-induced ROS production at 1 to 3 uM incubated for 12 hrs by mitoSOX fluorescence based flow cytometry; assay type: cell-based; conditions: dose microM 1-3, time 12.0 hrs
Mus musculus [5] = assay: Effect on respiratory control ratio in 5 months old transgenic AD mouse model at 50 mg/kg, po dosed 5 times/week for 2 weeks; assay type: functional, organism-based
MC65 [6] = assay: Effect on mitochondrial membrane potential in human MC65 cells at 0.3 to 1 uM incubated for 48 hrs by flow cytometry; assay type: functional, cell-based; conditions: dose microM 0.3-1, time 48.0 hrs
Cerebral cortex [7] = assay: Effect on ADP/O ratio in C57BL/6 mouse cerebral cortex mitochondria at 2 uM (reference value: 2.9)
Mus musculus [8] = assay: Effect on respiratory control ratio in 5 months old transgenic AD mouse model in presence of pyruvate and malate at 50 mg/kg, po dosed 5 times/week for 2 weeks (4.1 +/- 0.7); assay type: functional
MC65 [9] = assay: Effect on ATP content in human MC65 cells at 0.1 to 1 uM incubated for 48 hrs; assay type: functional, cell-based; conditions: dose microM 0.1-1, time 48.0 hrs
Cortical neuron [10] = assay: Inhibition of mitochondrial complex 1 in mouse cortical neurons assessed as inhibition of MPP+-induced mitochondrial depolarization incubated for 24 hrs by fluorescence based assay
How it was run: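 Primary cortical neurons from E15.5 C57BL/6J embryos (DIV 14; 5×10^4 cells/well) were given compound plus MPP+ for 24 h. They were then loaded with TMRM (1 μM final, 30 min) and washed twice with PBS. Dye was released with 50% DMSO/0.5% Triton in water and read at Ex/Em 548/574 nm.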

Mus musculus [11] = assay: Effect on ADP/O ratio in 5 months old transgenic AD mouse model at 50 mg/kg, po dosed 5 times/week for 2 weeks; assay type: functional, organism-based
SH-SY5Y [12] = assay: Inhibition of mitochondrial complex 1 in human SH-SY5Y cells assessed as inhibition of MPP+-induced mitochondrial depolarization in presence of 10 uM NAC incubated for 24 hrs by fluorescence based assay; assay type: cell-based
How it was run: (§1)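 SH-SY5Y cells (4×10^5/well) treated with compound, NAC (10 μM) or trolox (10 μM) plus MPP+ (30 μM) for 24 h. TMRM added at 100 nM final for 30 min. Cells trypsinized, resuspended in PBS and read by flow cytometry.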

Mus musculus [13] = assay: Effect on respiratory control ratio in 5 months old transgenic AD mouse model in presence of succinate at 50 mg/kg, po dosed 5 times/week for 2 weeks (2.5 +/- 0. 2); assay type: functional
[14] = Effect on ADP/O ratio in 5 months old transgenic AD mouse model in presence of succinate at 50 mg/kg, po dosed 5 times/week for 2 weeks (1.4 +/- 0.1); assay type: functional
Mus musculus [15] = organism: Mus musculus; assay: Inhibition of mitochondrial complex 2 in C57BL/6 mouse cerebral cortex mitochondria assessed as modulation of maximal rate of ADP-stimulated respiration of succinate at 2 uM
MC65 [16] = assay: Inhibition of mitochondrial complex 1 in human MC65 cells assessed as inhibition of ROS production incubated for 48 hrs by mitoSOX fluorescence based flow cytometry; assay type: cell-based
How it was run: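 MC65 cells in Opti-MEM (1.6×10^6/well) incubated with compound at 37 °C for 48 h, with or without tetracycline. Collected into HBSS and stained with mitoSOX (2.5 μM) 20 min at 37 °C. Washed twice, then mean fluorescence intensity read by flow cytometry.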

MC65 [17] = assay: Inhibition of mitochondrial complex 1 in human MC65 cells assessed as inhibition of rotenone-induced ROS production by measuring ROS production rate at 1 uM incubated for 12 hrs by mitoSOX fluorescence based flow cytometry (reference value: 8.3 RFU/min)
Mus musculus [18] = organism: Mus musculus; assay: Inhibition of mitochondrial complex 1 in permeabilized mouse brain mitochondria assessed as reduction in ROS production at 2 to 6 uM incubated for 1 hr in presence of NADH by Amplex Red and horseradish peroxidase based assay; conditions: dose microM 2-6, time 1.0 hrs
How it was run: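 Permeabilized mouse brain mitochondria (0.1 mg protein/ml) were pretreated with compound for 1 h at 30 °C. H2O2 release was triggered with NADH (10 μM) and detected by Amplex Red (50 μM) oxidation with HRP (0.1 U/ml) at Ex/Em 530/590 nm. Output was calibrated against an H2O2 standard curve (linear to 2 μM). N=6, mean ± SEM, Student t-test.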

[19] = Inhibition of mitochondrial complex 1 in 5 months old transgenic AD mouse model assessed as suppression of maximal rate of ADP-stimulated respiration of pyruvate at 50 mg/kg, po dosed 5 times/week for 2 weeks; assay type: functional; conditions: 336 h
Mus musculus [20] = organism: Mus musculus; assay: Inhibition of mitochondrial complex 1 in C57BL/6 mouse cerebral cortex mitochondria assessed as modulation of maximal rate of ADP-stimulated respiration of pyruvate at 2 uM
How it was run: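 Mitochondria isolated from C57BL/6 mouse cerebral cortex (N=6) with vehicle or 2 μM compound. Oxygen consumption measured by Clark-type electrode at 30 °C with pyruvate/malate (20/5 mM) or succinate (20 mM). ADP-stimulated (state 3) and state 4 rates recorded; RCR taken as state 3/state 4, with ADP/O also derived.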

Cerebral cortex [21] = assay: Effect on respiratory control ratio in C57BL/6 mouse cerebral cortex mitochondria at 2 uM (reference value: 5.3)
SH-SY5Y [22] = assay: Inhibition of mitochondrial complex 1 in human SH-SY5Y cells assessed as inhibition of MPP+-induced mitochondrial depolarization incubated for 24 hrs by fluorescence based assay; assay type: cell-based
How it was run: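 SH-SY5Y cells (4×10^5 per well) were co-treated with compound and MPP+ (30 μM) for 24 h at 37 °C. TMRM was then added to 100 nM final for 30 min. Cells were trypsinized, pelleted, resuspended in PBS, and membrane potential fluorescence was read by flow cytometry.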

SH-SY5Y [23] = assay: Inhibition of mitochondrial complex 1 in human SH-SY5Y cells assessed as inhibition of MPP+-induced mitochondrial depolarization in presence of 10 uM trolox incubated for 24 hrs by fluorescence based assay; assay type: cell-based; how it was run: as §1
Mus musculus [24] = assay: Inhibition of mitochondrial complex 1 in 5 months old transgenic AD mouse model assessed as suppression of state 3 respiration of pyruvate at 50 mg/kg, po dosed 5 times/week for 2 weeks; assay type: functional, organism-based
Mus musculus [25] = assay: Inhibition of mitochondrial complex 1 in 10 months old transgenic AD mouse model assessed as suppression of state 3 respiration of pyruvate at 50 mg/kg, po QD for 8 weeks; assay type: functional, organism-based
Mus musculus [26] = organism: Mus musculus; assay: Inhibition of mitochondrial complex 1 in C57BL/6 mouse cerebral cortex mitochondria assessed as reduction in ETC enzymatic activity at 2 uM relative to control
How it was run: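 Detergent-solubilized mouse brain mitochondria (N=6) treated with 2 μM compound, then electron transport chain enzyme activities determined.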

Structure (SMILES): COc1ccc2[nH]cc(CCNC(=O)CC(=O)CCc3ccc(O)cc3)c2c1
- inhibition in vivo at 50 mg/kg [1]: 25%
- Ratio [2]: 2.6
- Activity (Cortical neuron [3]): 2 RFU/min
- inhibition (MC65 [4]): inactive
- Activity (Mus musculus [5]): inactive
- Activity (MC65 [6]): inactive
- Ratio (Cerebral cortex [7]): 3.1
- Ratio (Mus musculus [8]): 4.2
- Activity (MC65 [9]): inactive
- inhibition (Cortical neuron [10]): Dose-dependent effect
- Activity (Mus musculus [11]): inactive
- inhibition (SH-SY5Y [12]): Active
- Ratio (Mus musculus [13]): 2.7
- Ratio [14]: 1.3
- inhibition (Mus musculus [15]): inactive
- inhibition (MC65 [16]): Dose-dependent effect
- Activity (MC65 [17]): 5.8 RFU/min
- inhibition (Mus musculus [18]): Active
- inhibition in vivo at 50 mg/kg [19]: 9%
- inhibition (Mus musculus [20]): Active
- Ratio (Cerebral cortex [21]): 4.7
- inhibition (SH-SY5Y [22]): Dose-dependent effect
- inhibition (SH-SY5Y [23]): Active
- inhibition (Mus musculus [24]): Active
- inhibition (Mus musculus [25]): Active
- inhibition (Mus musculus [26]): 20%
